Source: ChEMBL document CHEMBL1122501, “Potential antiatherosclerotic agents. 2. (Aralkylamino)- and (alkylamino) benzoic acid analogues of cetaben” (1983)

How the values were obtained:
[1] = molecular target: T1, Sterol O-acyltransferase 1 (Rattus norvegicus) (UniProt O70536); test: In vitro inhibitory activity against acyl coenzyme A:cholesterol acyltransferase (ACAT); parameters: concentration or dose not given beside the values; conditions: concentration not given here
T1 sequence (whole entry): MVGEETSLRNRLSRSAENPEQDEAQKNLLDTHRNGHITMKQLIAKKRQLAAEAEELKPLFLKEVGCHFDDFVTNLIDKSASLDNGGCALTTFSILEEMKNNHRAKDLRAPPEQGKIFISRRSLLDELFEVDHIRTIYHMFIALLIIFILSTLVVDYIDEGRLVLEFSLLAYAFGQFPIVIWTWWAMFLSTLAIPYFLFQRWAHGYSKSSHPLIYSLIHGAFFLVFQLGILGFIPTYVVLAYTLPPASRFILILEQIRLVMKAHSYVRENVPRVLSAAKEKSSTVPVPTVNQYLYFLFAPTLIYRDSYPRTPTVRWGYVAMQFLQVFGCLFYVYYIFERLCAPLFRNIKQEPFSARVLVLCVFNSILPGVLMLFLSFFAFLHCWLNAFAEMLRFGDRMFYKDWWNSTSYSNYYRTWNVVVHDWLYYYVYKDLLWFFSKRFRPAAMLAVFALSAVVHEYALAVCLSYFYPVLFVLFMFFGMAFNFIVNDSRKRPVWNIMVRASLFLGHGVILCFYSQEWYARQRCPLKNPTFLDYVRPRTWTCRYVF
Method in brief: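 ACAT enzyme from rat adrenal homogenate in 0.2 M KH2PO4 buffer pH 7.4, 1000g 15 min 5 °C supernatant (microsomal fraction). Supernatant + BSA (50 mg/mL) + compound at final 5.2 μg/mL + buffer preincubated 10 min 37 °C; [14C]oleoyl-CoA (0.4 μCi) added, 30 min 37 °C. Lipids extracted, TLC; cholesteryl ester zone counted. Mean % inhibition vs no-compound control; Student's t test.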

[2] = test system: Rattus norvegicus; test: In vivo triglyceride lowering activity, dosed at 0.03 % of the diet; assay type: functional
Method in brief: (§1)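 Male CFE or CD-1 Sprague-Dawley rats, 140-150 g; 8 per control group, 4 per test group. Compound mixed into ground chow (w/w) via MeOH-CHCl3 (1:3) solution, solvent evaporated; controls got solvent-treated chow. Fed ad libitum 5 days, food intake monitored, killed fed and bled. Serum sterols and triglycerides by adapted autoanalyzer methods; mean percent of control, Student's t test.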

[3] = test system: Rattus norvegicus; test: In vivo Sterol lowering activity at dose as 0.03 % of the diet.; assay type: functional; method in brief: as §1
[4] = test system: Rattus norvegicus; test: In vivo Sterol lowering activity at dose as 0.10 % of the diet.; assay type: functional; method in brief: as §1
[5] = test system: Rattus norvegicus; test: In vivo Triglyceride lowering activity at dose as 0.01 % of the diet; assay type: functional; method in brief: as §1
[6] = test system: Rattus norvegicus; test: In vivo triglyceride lowering activity dosed at 0.10 % of the diet; assay type: functional; method in brief: as §1
[7] = test system: Rattus norvegicus; test: In vivo Sterol lowering activity at dose as 0.01 % of the diet.; assay type: functional; method in brief: as §1
[8] = test system: Rattus norvegicus; test: In vivo Triglyceride lowering activity at dose as 0.03 % of the diet.; assay type: functional; method in brief: as §1
[9] = test system: Rattus norvegicus; test: In vivo triglyceride lowering activity, dosed at 0.01 % of the diet.; assay type: functional; method in brief: as §1
[10] = test system: Rattus norvegicus; test: In vivo sterol lowering activity dosed at 0.10 % of the diet; assay type: functional; method in brief: as §1

CCOC(=O)c1ccc(NCCCCCCc2ccco2)cc1
inhibition [1]: 37% | serum triglycerides, percent of control [2]: 64% | serum sterol level, percent of control [3]: 103% | serum sterol, percent of control [4]: 90% | Diet [5]: 68% | serum triglycerides, percent of control [6]: 60% | serum sterol, percent of control [7]: 95%

CCOC(=O)c1cccc(NCCCc2ccc(Cl)cc2)c1
inhibition [1]: 50% | serum triglycerides, percent of control [2]: 62% | serum sterol level, percent of control [3]: 93% | serum sterol, percent of control [4]: 96% | Diet [5]: 75% | serum triglycerides, percent of control [6]: 59% | serum sterol, percent of control [7]: 96%

O=C(O)Cc1ccc(NCCCc2ccc(Cl)cc2)cc1
inhibition [1]: 9% | Diet [8]: 95% | serum sterol level, percent of control [3]: 85% | serum sterol, percent of control [4]: 82% | Diet [9]: 111% | serum triglycerides, percent of control [6]: 61% | serum sterol, percent of control [7]: 83%

CCOC(=O)c1ccc(NC/C=C/c2ccc(Cl)cc2)cc1
inhibition [1]: 23% | serum triglycerides, percent of control [2]: 45% | serum sterol level, percent of control [3]: 100% | serum sterol, percent of control [4]: 78% | Diet [5]: 64% | serum triglycerides, percent of control [6]: 46% | serum sterol, percent of control [7]: 93%

Cc1ccc(CCCNc2ccc(C(=O)O)cc2)cc1
inhibition [1]: 49% | serum triglycerides, percent of control [2]: 54% | serum sterol level, percent of control [3]: 98% | serum sterol, percent of control [4]: 110% | Diet [5]: 63% | serum triglycerides, percent of control [6]: 50% | serum sterol, percent of control [7]: 90%

CCOC(=O)C(C)c1ccc(NCCCc2ccc(Cl)cc2)cc1 (stereo not given)
inhibition [1]: 85% | serum triglycerides, percent of control [2]: 48% | serum sterol level, percent of control [3]: 89% | serum sterol, percent of control [4]: 75% | Diet [5]: 57% | serum triglycerides, percent of control [6]: 42% | serum sterol, percent of control [7]: 86%

CCOC(=O)c1ccc(NCCc2ccc(Cl)cc2)cc1
inhibition [1]: 37% | Diet [8]: 90% | serum sterol level, percent of control [3]: 113% | serum sterol, percent of control [4]: 97% | Diet [5]: 70% | serum triglycerides, percent of control [6]: 60% | serum sterol, percent of control [7]: 115%

O=C(O)c1ccc(NCCc2ccc(Cl)cc2)cc1
inhibition [1]: 6% | Diet [8]: 91% | serum sterol level, percent of control [3]: 90% | serum sterol, percent of control [4]: 105% | Diet [9]: 114% | serum triglycerides, percent of control [6]: 67% | serum sterol, percent of control [7]: 106%

O=C(O)c1cccc(NCCCc2ccc(Cl)cc2)c1
inhibition [1]: 0% | Diet [8]: 93% | serum sterol level, percent of control [3]: 89% | serum sterol, percent of control [4]: 92% | Diet [9]: 80% | serum triglycerides, percent of control [6]: 37% | serum sterol, percent of control [7]: 103%

O=C(OCC(O)CO)c1ccc(NCCCc2ccccc2)cc1 (stereo not given)
inhibition [1]: 21% | Diet [8]: 92% | serum sterol level, percent of control [3]: 85% | serum sterol, percent of control [10]: 74% | Diet [5]: 57% | serum triglycerides, percent of control [6]: 49% | serum sterol, percent of control [7]: 90%

CC(C(=O)O)c1ccc(NCCCc2ccc(Cl)cc2)cc1 (stereo not given)
inhibition [1]: 14% | serum triglycerides, percent of control [2]: 63% | serum sterol level, percent of control [3]: 96% | serum sterol, percent of control [10]: 62% | Diet [5]: 63% | serum triglycerides, percent of control [6]: 33% | serum sterol, percent of control [7]: 94%

O=C(O)c1ccc(NCCCCCC(O)c2ccc(Cl)cc2)cc1 (stereo not given)
inhibition [1]: 30% | Diet [8]: 90% | serum sterol level, percent of control [3]: 100% | serum sterol, percent of control [4]: 86% | Diet [9]: 85% | serum triglycerides, percent of control [6]: 72% | serum sterol, percent of control [7]: 100%

CCOC(=O)c1ccc(NCCCc2ccccc2N)cc1
inhibition [1]: 43% | Diet [8]: 97% | serum sterol level, percent of control [3]: 96% | serum sterol, percent of control [4]: 98% | Diet [9]: 83% | serum triglycerides, percent of control [6]: 69% | serum sterol, percent of control [7]: 103%

CCOC(=O)c1ccc(NCc2cccs2)cc1
inhibition [1]: 44% | Diet [8]: 78% | serum sterol level, percent of control [3]: 98% | Diet [9]: 94% | serum sterol, percent of control [7]: 104%

CCOC(=O)c1ccc(NCCCc2ccc(C)cc2)cc1
inhibition [1]: 31% | serum triglycerides, percent of control [2]: 54% | serum sterol level, percent of control [3]: 103% | serum sterol, percent of control [10]: 122% | Diet [5]: 72% | serum triglycerides, percent of control [6]: 68% | serum sterol, percent of control [7]: 127%

O=C(O)c1ccc(NCCCc2cccc(F)c2)cc1
inhibition [1]: 18% | serum triglycerides, percent of control [2]: 61% | serum sterol level, percent of control [3]: 97% | Diet [4]: 90% | Diet [5]: 53% | serum triglycerides, percent of control [6]: 35% | serum sterol, percent of control [7]: 94%

CCOC(=O)c1ccc(NCCCc2ccc(Cl)c(Cl)c2)cc1
inhibition [1]: 43% | Diet [8]: 98% | serum sterol level, percent of control [3]: 98% | serum sterol, percent of control [4]: 90% | Diet [9]: 90% | serum triglycerides, percent of control [6]: 66% | serum sterol, percent of control [7]: 86%

O=C(O)c1ccc(NCCCc2ccccc2[N+](=O)[O-])cc1
inhibition [1]: 2% | Diet [8]: 103% | serum sterol level, percent of control [3]: 83% | serum sterol, percent of control [10]: 83% | Diet [9]: 84% | serum triglycerides, percent of control [6]: 77% | serum sterol, percent of control [7]: 88%

CCOC(=O)c1ccc(NCCCc2cccc(Cl)c2)cc1
inhibition [1]: 79% | serum triglycerides, percent of control [2]: 65% | serum sterol level, percent of control [3]: 88% | serum sterol, percent of control [10]: 80% | Diet [5]: 65% | serum triglycerides, percent of control [6]: 56% | serum sterol, percent of control [7]: 93%

CCOC(=O)c1ccc(NCCCCCCc2ccc(Cl)cc2)cc1
inhibition [1]: 30% | serum triglycerides, percent of control [2]: 68% | serum sterol level, percent of control [3]: 95% | serum sterol, percent of control [4]: 85% | Diet [5]: 73% | serum triglycerides, percent of control [6]: 50% | serum sterol, percent of control [7]: 99%

O=C(O)c1ccc(NCCCCCCc2ccco2)cc1
inhibition [1]: 21% | Diet [8]: 61% | serum sterol level, percent of control [3]: 87% | serum sterol, percent of control [10]: 86% | Diet [9]: 67% | serum triglycerides, percent of control [6]: 51% | serum sterol, percent of control [7]: 91%
